Screening data deposited in PubChem BioAssay by several laboratories.
MEKK2 WT-MEK5 – raises or lowers MEK5 binding to wildtype human MEKK2 PB1 domain | bead flow cytometry, Alexa488-MEK5 binding to MEKK2 WT; actives lie on both sides | 290,000 tested, 1.1% active | binding response (% of control), % at 10 µM; in the data active means binding response below about 67% or above about 130%
FID counter – displaces DNA intercalator in HCV helicase counter-screen | DNA fluorescent intercalator displacement, fluorescence | inhibition, % at 7.9 µM | 290,000 tested, 0.17% active | AID 1845; in the data active means inhibition above about 37%;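 further: 0% = vehicle and 100% = reference compound; higher means more ethidium bromide displaced from hairpin DNA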
HCV NS3 hel inh – inhibitors of Hepatitis C virus NS3 helicase. NS3 helicase DNA unwinding, Cy5 molecular beacon fluorescence. inhibition, % at 10.9 µM. 290,000 tested, 0.56% active;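 active means inhibition above the mean of all tested compounds plus 3 SD, set per campaign, cut at about 35% in these data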;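 further: 0% = DMSO wells and 100% = thioflavine S control wells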
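test system = hepatitis C virus NS3 helicase domain fragment enzyme | reagent = annealed dual-labelled DNA beacon duplex, ATP-started | times = 1 h at 25 °C | detection = Cy5 fluorescence, 0 and 60 min reads | read-out basis = percent inhibition from t60/t0 fluorescence ratio | control set = DMSO and thioflavine S | replication = one well per compound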
MEKK2mut PB1 HTS – signal of MEK5 binding to mutant human MEKK2 PB1 domain; bead flow cytometry, Alexa488-MEK5 binding to MEKK2 mutant; AID 1530; 290,000 tested, 0.35% active; percent response, % at 10 µM; in the data active means percent response above about 24%, passing the limit was not always enough
T cruzi inh – T. cruzi replication inhibition; inhibition, % (concentration not given with the values); 300,000 tested, 1.4% active; T. cruzi beta-gal in NIH3T3, luminescence, 90 h;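 active means mean inhibition across valid replicates above about 55%, limit read from the data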;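 further: signal also drops with host cell toxicity which is not excluded here; 0% = plate median of DMSO wells and 100% = zero luminescence signal; higher percent means less beta-gal luminescence so fewer parasites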
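compound dosing = single 50 nL compound addition per well in DMSO | material = NIH/3T3 host cells with β-galactosidase reporter T. cruzi | input = 5,000 host fibroblasts per well | timing = ≥90 h infection period, 3 h prior cell attachment | read-out basis = percent inhibition of parasite-derived β-gal signal | detection = GalScreen β-gal luminescence, detergent lysis, 60 min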
MEKK3 PB1 HTS – MEKK3-MEK5 PB1 interaction, increase or decrease. Q99759. bead-based flow cytometry, Alexa488-MEK5 binding to MEKK3; actives lie on both sides; 0 = blocked by unlabeled MEK5, 100 = vehicle. binding response (% of control), % at 10 µM. 290,000 tested, 1.4% active. AID 1529;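 active means binding response more than 3 SD above or below the average of its plate-row segment, actives on both sides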;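 further: Alexa488 bead fluorescence after subtracting the streptavidin-only scavenger bead signal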
Target sequence (Q99759 whole entry, looked up): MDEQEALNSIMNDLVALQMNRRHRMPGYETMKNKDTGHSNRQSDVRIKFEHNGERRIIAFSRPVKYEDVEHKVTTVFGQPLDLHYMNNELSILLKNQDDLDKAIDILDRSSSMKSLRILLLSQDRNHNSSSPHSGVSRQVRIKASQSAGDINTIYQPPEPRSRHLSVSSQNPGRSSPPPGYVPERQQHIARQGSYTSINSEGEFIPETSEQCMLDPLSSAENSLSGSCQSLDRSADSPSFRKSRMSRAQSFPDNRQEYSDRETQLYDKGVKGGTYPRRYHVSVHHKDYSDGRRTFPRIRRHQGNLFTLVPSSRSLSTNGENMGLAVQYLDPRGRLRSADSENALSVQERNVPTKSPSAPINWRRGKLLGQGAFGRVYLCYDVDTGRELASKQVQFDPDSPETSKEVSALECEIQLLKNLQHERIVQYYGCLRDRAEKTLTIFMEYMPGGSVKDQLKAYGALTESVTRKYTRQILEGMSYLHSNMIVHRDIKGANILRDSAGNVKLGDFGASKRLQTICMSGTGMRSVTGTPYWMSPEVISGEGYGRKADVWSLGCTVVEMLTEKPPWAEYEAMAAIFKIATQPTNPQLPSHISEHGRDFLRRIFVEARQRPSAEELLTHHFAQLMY
MEKK2wt confirm – raises or lowers MEK5 binding to wildtype human MEKK2, retest | shares compounds with MEKK3 PB1 HTS | 5,900 tested, 2.4% active | binding response (% of control), % at 10 µM | bead flow cytometry, Alexa488-MEK5 binding to MEKK2 WT; actives lie on both sides; in the data active means binding response below about 16% or above about 210%; inactive means in between
MEKK2mut confirm – signal of MEK5 binding to mutant human MEKK2, retest; shares compounds with MEKK3 PB1 HTS; bead flow cytometry, Alexa488-MEK5 binding to MEKK2 mutant; percent response, % at 10 µM; 5,900 tested, 2% active; in the data active means percent response mostly above about 71%, no sharp cut-off; inactive means mostly below about 38%;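 further: higher means compound restores mutant binding toward wildtype level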
MEKK3-MEK5 inh – confirmation of inhibitors of MEK5 binding to human MEKK3; binding response (% of control), % at 10 µM; 5,900 tested, 1.8% active; bead flow cytometry, Alexa488-MEK5 binding to MEKK3; active compounds read low; AID 1894; shares compounds with MEKK3 PB1 HTS;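 active means binding response below 72% of control, or above a set upper limit, though filed actives all read lower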;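 further: 100% = DMSO only wells and 0% = binding blocked by excess unlabeled MEK5; lower values mean stronger disruption of MEK5 binding to MEKK3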
Active calls of the source: *; x = no result given; ! = a repeat was not active; [ ] = another dose, or the depositor's remark. Hits are enriched below; roughly 4.1% of the tested compounds scored in any of these assays.

SMILES	MEKK2 WT-MEK5	FID counter	HCV NS3 hel inh	MEKK2mut PB1 HTS	T cruzi inh	MEKK3 PB1 HTS	MEKK2wt confirm	MEKK2mut confirm	MEKK3-MEK5 inh
CC(C)C[C@H](NC(=O)NCc1ccc(F)cc1)C(=O)O	99	0	-3	2	-8	103	x	x	x
CC(C)NCC(O)c1ccc(NS(C)(=O)=O)cc1 (stereo not drawn)	119	2	-3	6	-5	122*!	101	-5	99
COc1cccc2c1C(=O)c1c(O)c3c(c(O)c1C2=O)C[C@@](O)(C(C)=O)C[C@@H]3O[C@H]1C[C@H](N)[C@H](O)[C@H](C)O1	84	36	29	0	x	99	x	x	x
CCOc1ccc(/C=C2\SC(=S)N(Nc3ccccc3)C2=O)cc1OC	66	-1	10	-2	-22	128*	65	-16	93
O=C(c1ccc(F)cc1)C1CCN(C(=S)NCC2CCCO2)CC1 (stereo not drawn)	105	-19	-6	0	-2	111	x	x	x
CC1=C(C(=O)Nc2cccc(F)c2)C(c2ccsc2)C2=C(CC(C)(C)CC2=O)N1 (stereo not drawn)	103	-18	-16	3	-24	99	x	x	x
COc1ccc(-c2cc(C3CCNCC3)[nH]n2)cc1	154*	-2	-50	22	50	103	143	26	109
COc1cccc(O)c1CN1CCCC(C(=O)c2cccc(C(F)(F)F)c2)C1 (stereo not drawn)	97	20	-20	-2	27	96	x	x	x
CCOc1ccc(-n2c(SCc3ccc([N+](=O)[O-])cc3)nnc2-c2ccc(OC)cc2)cc1	102	-16	-8	0	50	143*	99	-2	103
COc1ccc(-c2cc3ccccc3n2CC(O)CN2CCC(C)CC2)cc1 (stereo not drawn)	149*	35	-57	16	4	99	152	34	107
Cc1ccc(Nc2nc(CSc3nnc(-c4ccc(F)cc4)n3C)cs2)cc1	3.0*[inhibitor]	-10	16	-8	-1	1.0*[inhibitor]	99	-1	100
COCC1CCN(Cc2nc(-c3cccs3)no2)C1 (stereo not drawn)	106	-4	14	1	4	101	x	x	x
Cc1ccc(C)c(C(=O)Cn2ncc(Cl)c(Cl)c2=O)c1	99	-9	10	5	-25	101	x	x	x
CC1CCCCN1CCNC(=O)c1cc2c(-c3ccccc3F)nn(C)c2s1 (stereo not drawn)	128	10	-25	24*	36	112	118	33	105
Cn1c(=O)c2c(nc(Cc3ccc(N)cc3)n2C)n(C)c1=O	92	0	3	2	1	92	x	x	x
CCOC(=O)c1sc2nc(C(C)C)c3c(c2c1N)CCC3	108	-1	1	0	2	138*	147	39	112
O=C(Cn1nnc(-c2cccs2)n1)NCc1ccccc1	97	-2	5	2	-6	102	x	x	x
CCCCn1c(N)c(N(CC)C(=O)c2ccc(C)cc2)c(=O)[nH]c1=O	97	-5	3	-6	-13	96	x	x	x
CN(C)S(=O)(=O)c1ccc(Cl)c(NC(=O)COC(=O)c2ccc3c(c2)NC(=O)CS3)c1	92	-19	5	-7	-6	100	x	x	x
CCCn1c(CCC(=O)O)nc2cc(S(=O)(=O)N3CCCC3)ccc21	110	-14	1	6	-3	103	x	x	x
CC(=O)c1cccc(N(C(=O)c2cnccn2)C(C(=O)NCc2ccccc2)c2ccco2)c1 (stereo not drawn)	118	-13	6	9	5	124*	100	5	97
CCC(=O)Nc1cc(-c2nn(C)c(=O)c3ccccc23)ccc1OC	110	-13	-1	7	-3	107	x	x	x
O=C(NCCN1CCCCC1)c1ccco1	116	-2	2	5	-17	129*	101	0	100
CCCN(CCC)C(=O)Nc1cc(Cl)ccc1OC	99	-21	9	-6	-1	95	x	x	x
O=C(O)c1ccccc1C(=O)N1N=C2/C(=C/c3cccc([N+](=O)[O-])c3)CCCC2C1c1cccc([N+](=O)[O-])c1 (stereo not drawn)	88	-22	29	-45	1	96	x	x	x
SMILES	MEKK2 WT-MEK5	FID counter	HCV NS3 hel inh	MEKK2mut PB1 HTS	T cruzi inh	MEKK3 PB1 HTS	MEKK2wt confirm	MEKK2mut confirm	MEKK3-MEK5 inh
CCC(C)c1ccc(NC(=O)NCCN2CCCCC2)cc1 (stereo not drawn)	111	24	-15	3	3	101	x	x	x
O=C(O)c1[nH]c2ccccc2c1CC(=O)N1CCN(c2ccccc2)CC1	112	-32	-23	3	-1	132*	103	4	104
O=C(Nc1cccc(S(=O)(=O)N2CCCCC2)c1)c1ccccn1	103	-7	-3	1	-4	102	x	x	x
COc1ccc(C2NCCc3c2[nH]c2ccccc32)cc1CN1CCc2cc(OC)c(OC)cc2C1C (stereo not drawn)	172*	18	-64	20	61*	107	216*	81*	117
Cc1ccc(C(=O)NCC(=O)OCC(=O)c2ccc(Br)s2)cc1	x	x	x	x	-2	x	x	x	x
CC12CCC(=O)N1C(C(=O)OCC(=O)Nc1ccc(S(N)(=O)=O)cc1)CS2 (stereo not drawn)	49*[inhibitor]	-1	-4	10	-3	104	100	-5	99
CCOc1ccc(OCc2cccc(C(=O)Nc3ccc(CN4CCCCC4)cc3)c2)cc1	161*	6	-87	6	26	113	138	43	107
CN(C)CC#CCC(O)(c1ccccc1)C1CCCCC1 (stereo not drawn)	109	12	-13	5	0	104	x	x	x
O=C(CNc1cc(S(=O)(=O)N2CCCC2)ccc1OCC(F)(F)F)Nc1cc(Cl)cc(Cl)c1	108	0	5	3	17	104	x	x	x
O=C(CN(Cc1ccco1)C(=O)c1cccc(Cl)c1)Nc1c(Cl)cc(Cl)cc1Cl	117	-5	2	4	16	122*	102	3	104
O=C(NNc1ncnc2ccccc12)c1cccc(Cl)c1	95	0	-1	-2	5	97	x	x	x
O=c1cc(-c2ccc3c(c2)OCCO3)oc2ccc(Cl)cc12	104	0	2	0	2	137*	96	1	100
O=C(CSc1nnc(-c2ccncc2)n1-c1ccc(Cl)cc1)NCc1cccs1	120	-30	3	9	-2	124*	102	-3	102
